Key:
Rumex acetosa [1] = assay: Post-emergence herbicidal activity against Rumex acetosa assessed as growth inhibition at emulsified concentrate of 37.5 g/ai ha after 15 days by greenhouse test; format: functional
Polygonum humifusum [2] = assay: Post-emergence herbicidal activity against Polygonum humifusum assessed as growth inhibition at emulsified concentrate of 150 g/ai ha after 15 days by greenhouse test; format: functional
Abutilon theophrasti [3] = assay: Post-emergence herbicidal activity against Abutilon theophrasti (velvetleaf) assessed as growth inhibition at emulsified concentrate of 150 g/ai ha after 15 days by greenhouse test; format: functional
Polygonum humifusum [4] = assay: Post-emergence herbicidal activity against Polygonum humifusum assessed as growth inhibition at emulsified concentrate of 37.5 g/ai ha after 15 days by greenhouse test; format: functional
Polygonum humifusum [5] = assay: Post-emergence herbicidal activity against Polygonum humifusum assessed as growth inhibition at emulsified concentrate of 75 g/ai ha after 15 days by greenhouse test; format: functional
Eclipta prostrata [6] = assay: Post-emergence herbicidal activity against Eclipta prostrata assessed as growth inhibition at emulsified concentrate of 75 g/ai ha after 15 days by greenhouse test; format: functional
Summary of the method: (§1)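 Compounds were made up as 100 g/L emulsifiable concentrates in DMF with Tween-80, then diluted in water. About 20 seeds were sown 1-3 cm deep in pots and grown in a greenhouse at 15-30 °C and 50% relative humidity. Sprays were applied postemergence at the two-leaf stage. Untreated and DMF + Tween-80 solvent controls were included. Injury was scored visually 15 days after treatment, with three replicates per treatment.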

Amaranthus retroflexus [7] = assay: Post-emergence herbicidal activity against Amaranthus retroflexus assessed as growth inhibition at emulsified concentrate of 150 g/ai ha after 15 days by greenhouse test; format: functional
Summary of the method: (§2)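 About 20 seeds sown 1–3 cm deep, grown at 15–30 °C and 50% RH. Dicot seedlings sprayed postemergence at the two-leaf stage with a 100 g/L emulsifiable concentrate (DMF/Tween-80) diluted in water, 150 g ai/ha. Untreated and solvent controls included. Visual rating at 15 days, three replicates.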

Brassica juncea [8] = assay: Post-emergence herbicidal activity against Brassica juncea assessed as growth inhibition at emulsified concentrate of 150 g/ai ha after 15 days by greenhouse test; format: functional; summary of the method: as §2
Cyperus iria [9] = assay: Post-emergence herbicidal activity against Cyperus iria assessed as growth inhibition at emulsified concentrate of 150 g/ai ha after 15 days by greenhouse test; format: functional
Cyperus iria [10] = assay: Post-emergence herbicidal activity against Cyperus iria assessed as growth inhibition at emulsified concentrate of 37.5 g/ai ha after 15 days by greenhouse test; format: functional
Echinochloa crus-galli = assay: Post-emergence herbicidal activity against Echinochloa crus-galli (barnyard grass) assessed as growth inhibition at emulsified concentrate of 150 g/ai ha after 15 days by greenhouse test; format: functional
Summary of the method: (§3)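 About 20 seeds sown 1–3 cm deep, grown at 15–30 °C and 50% RH. Monocot seedlings sprayed postemergence at the one-leaf stage with a 100 g/L emulsifiable concentrate (DMF/Tween-80) diluted in water, 150 g ai/ha. Untreated and solvent controls included. Visual rating at 15 days, three replicates.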

Digitaria sanguinalis = assay: Post-emergence herbicidal activity against Digitaria sanguinalis (hairy crabgrass) assessed as growth inhibition at emulsified concentrate of 150 g/ai ha after 15 days by greenhouse test; format: functional; summary of the method: as §3
Abutilon theophrasti [11] = assay: Post-emergence herbicidal activity against Abutilon theophrasti (velvetleaf) assessed as growth inhibition at emulsified concentrate of 37.5 g/ai ha after 15 days by greenhouse test; format: functional
Eclipta prostrata [12] = assay: Post-emergence herbicidal activity against Eclipta prostrata assessed as growth inhibition at emulsified concentrate of 150 g/ai ha after 15 days by greenhouse test; format: functional; summary of the method: as §2
Poa annua = assay: Post-emergence herbicidal activity against Poa annua assessed as growth inhibition at emulsified concentrate of 150 g/ai ha after 15 days by greenhouse test; format: functional; summary of the method: as §3
Brassica juncea [13] = assay: Post-emergence herbicidal activity against Brassica juncea assessed as growth inhibition at emulsified concentrate of 75 g/ai ha after 15 days by greenhouse test; format: functional; summary of the method: as §1
Eclipta prostrata [14] = assay: Post-emergence herbicidal activity against Eclipta prostrata assessed as growth inhibition at emulsified concentrate of 37.5 g/ai ha after 15 days by greenhouse test; format: functional; summary of the method: as §1
Amaranthus retroflexus [15] = assay: Post-emergence herbicidal activity against Amaranthus retroflexus assessed as growth inhibition at emulsified concentrate of 37.5 g/ai ha after 15 days by greenhouse test; format: functional; summary of the method: as §1
Brassica juncea [16] = assay: Post-emergence herbicidal activity against Brassica juncea assessed as growth inhibition at emulsified concentrate of 37.5 g/ai ha after 15 days by greenhouse test; format: functional; summary of the method: as §1
[17] = target: T1, Protoporphyrinogen oxidase (Homo sapiens, UniProt P50336); assay: Inhibition of Homo sapiens (human) recombinant protoporphyrinogen oxidase expressed in Escherichia coli JM109 assessed as oxidation of protoporphyrinogen IX substrate by fluorescence assay
T1 sequence (P50336 whole entry): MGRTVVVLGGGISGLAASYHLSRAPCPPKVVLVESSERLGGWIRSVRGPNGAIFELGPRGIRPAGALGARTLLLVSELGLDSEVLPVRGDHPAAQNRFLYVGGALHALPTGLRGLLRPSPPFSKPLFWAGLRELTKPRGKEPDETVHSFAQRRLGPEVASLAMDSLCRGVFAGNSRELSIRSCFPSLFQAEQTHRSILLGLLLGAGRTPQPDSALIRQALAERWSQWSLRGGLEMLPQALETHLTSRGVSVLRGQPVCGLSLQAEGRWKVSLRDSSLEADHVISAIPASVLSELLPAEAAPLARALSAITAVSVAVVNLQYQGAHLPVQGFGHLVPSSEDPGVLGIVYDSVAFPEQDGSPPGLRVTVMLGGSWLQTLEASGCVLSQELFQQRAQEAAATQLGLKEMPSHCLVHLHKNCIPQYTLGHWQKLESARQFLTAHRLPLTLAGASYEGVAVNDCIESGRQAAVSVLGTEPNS

Abutilon theophrasti [18] = assay: Post-emergence herbicidal activity against Abutilon theophrasti (velvetleaf) assessed as growth inhibition at emulsified concentrate of 75 g/ai ha after 15 days by greenhouse test; format: functional
Rumex acetosa [19] = assay: Post-emergence herbicidal activity against Rumex acetosa assessed as growth inhibition at emulsified concentrate of 75 g/ai ha after 15 days by greenhouse test; format: functional
Rumex acetosa [20] = assay: Post-emergence herbicidal activity against Rumex acetosa assessed as growth inhibition at emulsified concentrate of 150 g/ai ha after 15 days by greenhouse test; format: functional
Cyperus iria [21] = assay: Post-emergence herbicidal activity against Cyperus iria assessed as growth inhibition at emulsified concentrate of 75 g/ai ha after 15 days by greenhouse test; format: functional
Amaranthus retroflexus [22] = assay: Post-emergence herbicidal activity against Amaranthus retroflexus assessed as growth inhibition at emulsified concentrate of 75 g/ai ha after 15 days by greenhouse test; format: functional; summary of the method: as §1

Row | Structure (SMILES) | inhibition (INH) (Rumex acetosa [1]) | inhibition (INH) (Polygonum humifusum [2]) | inhibition (INH) (Abutilon theophrasti [3]) | inhibition (INH) (Polygonum humifusum [4]) | inhibition (INH) (Polygonum humifusum [5]) | inhibition (INH) (Eclipta prostrata [6]) | inhibition (INH) (Amaranthus retroflexus [7]) | inhibition (INH) (Brassica juncea [8]) | inhibition (INH) (Cyperus iria [9]) | inhibition (INH) (Cyperus iria [10]) | inhibition (INH) (Echinochloa crus-galli) | inhibition (INH) (Digitaria sanguinalis) | inhibition (INH) (Abutilon theophrasti [11]) | inhibition (INH) (Eclipta prostrata [12]) | inhibition (INH) (Poa annua) | inhibition (INH) (Brassica juncea [13]) | inhibition (INH) (Eclipta prostrata [14]) | inhibition (INH) (Amaranthus retroflexus [15]) | inhibition (INH) (Brassica juncea [16]) | Ki [17] | also measured
1 | CCOC(=O)CCSc1nc2cc(-n3nc(C(C)(C)C)oc3=O)c(Cl)cc2s1 | 60% | 70% | 0% | 70% | 70% | 60% | 80% | 70% | 60% | 40% | 0% | 0% | 0% | 60% | 0% | 60% | 50% | 50% | 60% | 0.25 µM | inhibition (INH) (Abutilon theophrasti [18]): 0%; inhibition (INH) (Rumex acetosa [19]): 70%; inhibition (INH) (Rumex acetosa [20]): 70%; inhibition (INH) (Cyperus iria [21]): 50%; inhibition (INH) (Amaranthus retroflexus [22]): 60%
2 | CCOC(=O)CSc1nc2cc(-n3nc(C(C)(C)C)oc3=O)c(F)cc2s1 | 50% | 80% | 0% | 70% | 70% | 0% | 90% | 50% | 70% | 60% | 0% | 0% | 0% | 50% | 0% | 50% | 0% | 50% | 0% | 1.58 µM | inhibition (INH) (Abutilon theophrasti [18]): 0%; inhibition (INH) (Rumex acetosa [19]): 50%; inhibition (INH) (Rumex acetosa [20]): 70%; inhibition (INH) (Cyperus iria [21]): 70%; inhibition (INH) (Amaranthus retroflexus [22]): 50%
3 | CC(C)OC(=O)CSc1nc2cc(-n3nc(C(C)(C)C)oc3=O)c(F)cc2s1 | 50% | 60% | 0% | 40% | 40% | 0% | 90% | 40% | 60% | 50% | 0% | 0% | 0% | 70% | 0% | 50% | 0% | 0% | 40% | 1.17 µM | inhibition (INH) (Abutilon theophrasti [18]): 0%; inhibition (INH) (Rumex acetosa [19]): 60%; inhibition (INH) (Rumex acetosa [20]): 70%; inhibition (INH) (Cyperus iria [21]): 50%; inhibition (INH) (Amaranthus retroflexus [22]): 85%

— ChEMBL document CHEMBL3045650, “Design, synthesis, and 3D-QSAR analysis of novel 1,3,4-oxadiazol-2(3H)-ones as protoporphyrinogen oxidase inhibitors” (J Agric Food Chem, 2010)
